Assay results as given in PMC5542862 (Microcirculation (New York, N.Y. : 1994), 2017).
Like-named read-outs stand apart in the source and are kept apart here.

Experiments:
[1] = tested on: arcade and terminal arterioles of the hamster cheek pouch; assay type: in vivo; settings: for Effect of muscarinic blockade on vasoactivity (in words): atropine 10^−7 M in tissue bath; for Effect of beta-adrenergic blockade on dilation (in words): propranolol 10^−6M in tissue bath; for Dose range of vasodilation / Control Dose Max dilation / Control (%) Max dilation: quiescent tissue; for Dose range of vasodilation: mucocutaneous microvasculature; for Control Dose Max dilation: 60-second micropipette exposure; for Control (%) Max dilation: at the dose of max dilation
Outline: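 Adult male hamsters were anaesthetised with pentobarbital (70 mg/kg), tracheostomised and kept at 37 °C. The left cheek pouch was superfused with 37 °C bicarbonate-buffered saline and rested 30 min. Test compound was given by micropipette (10–20 μm tip, with FITC-dextran 10−6M) at the arcade–terminal junction for 60 s, then 5 min recovery. One full concentration series per site, 2–4 sites ≥1000 μm apart. Fractional diameter change = (baseline−peak)/baseline; repeated-measures ANOVA.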

[2] = tested on: arcade and terminal arterioles of the hamster cheek pouch; assay: Hamster cheek pouch intravital microscopy, nitrosative stress model; assay type: in vivo; settings: for Vasoactive response after stress compared with before (in words): nitrosative stress, agent 10^−4M by micropipette, n=35; for Effect of nitrosative stress on the concentration response (in words): SNP 10^−4M in tissue bath for 2 minutes; for Stress (%) Max dilation: after stress, at the dose of max dilation
Outline: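 Anaesthetised male hamster cheek pouch, superfused with 37 °C bicarbonate saline. Stress: SNP 10−4M washed into the bath for 2 min, with endothelial dysfunction checked by micropipette acetylcholine 10−4M. Test compound was given by micropipette for 60 s with 5 min recovery, 15 min–3 h after stress, at most four exposures per site. Response = (baseline−peak)/baseline from video; repeated-measures ANOVA, unpaired t-test.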

[3] = tested on: arcade and terminal arterioles of the hamster cheek pouch; assay type: in vivo; settings: 20s, 50 °C, within 500 μm of heat rim
Outline: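 In the superfused cheek pouch of anaesthetised male hamsters, a thermocouple-controlled microcautery Pt wire (300 μm) applied 50 °C for 20 s. After 15 min, micropipette exposures (60 s, 5 min recovery) were mapped to 1000 μm from the heat rim; only sites within 500 μm are reported. Diameter change = (baseline−peak)/baseline from video; repeated-measures ANOVA or unpaired t-test, α 0.05.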

[4] = tested on: adult human dermal fibroblasts; settings: cited from earlier work
PDGF-BB [5] = settings: Lin, et al., 2014, Zhu; cited from earlier work
PDGF-BB [6] = settings: cited from earlier work; for Kd: read-out: KD for PDGF-BB binding
[7] = tested on: thermal burn injury progression; settings: rat hot comb model; cited from earlier work

Nc1ncnc2c1ncn2[C@@H]1O[C@H](CO)[C@@H](O)[C@H]1O [adenosine, reference compound]
Diameter change, fractional change from baseline ([1]; arcade arterioles, adenosine 10^−4 M, mean ± SD): 0.54±0.35 | Diameter change, fractional change from baseline ([1]; terminal arterioles, adenosine 10^−4 M, mean ± SD): 0.60±0.43 | Vasoactive response after stress compared with before (in words) [2]: compromised

PSHISKYILRWRPK [EVA-1, epiviosamine-1]
Effect of muscarinic blockade on vasoactivity (in words) [1]: no effect | Effect of beta-adrenergic blockade on dilation (in words) ([1]; arcade and terminal arterioles): prevented vasodilation | Dose range of vasodilation [1]: 10^−9–10^−8 M | Control Dose Max dilation ([1]; terminal arterioles): 10^−9M | Control (%) Max dilation ([1]; terminal arterioles): 22% | Effect of nitrosative stress on the concentration response (in words) [2]: left shift | Stress (%) Max dilation [2]: 32% | Dilation at 10^−8M after thermal stress (in words) ([3]; arcade arterioles): reversed to constriction | Response to sub-nanomolar dose after thermal stress (in words) ([3]; both arteriolar types): significant vasodilation | Dilation at 10^−8M after thermal stress (in words) ([3]; terminal arterioles): eliminated | Dose conferring survival activity [4]: 10^−7 M | FN/PDGF-BB binding inhibition (PDGF-BB [5]): 95.5% | Dose range binding PDGF-BB (PDGF-BB [6]): 10^−8–10^−7 M | Kd (PDGF-BB [6]): 200 nM | Effect on thermal burn injury progression (in words) [7]: limits thermal burn injury progression

nitroprusside [reference compound]
Vasoactive response after stress compared with before (in words) [2]: not compromised

RWRPK [P37]
Effect of beta-adrenergic blockade on dilation (in words) ([1]; arcade and terminal arterioles): prevented vasodilation | Control (%) Max dilation ([1]; terminal arterioles): 19% | Effect of nitrosative stress on the concentration response (in words) [2]: left shift | Stress (%) Max dilation [2]: 45% | FN/PDGF-BB binding inhibition (PDGF-BB [5]): 0.0%

CC(C)NCC(O)c1ccc(O)c(O)c1 (stereo not drawn) [isoproterenol, reference compound]
Diameter change, fractional change from baseline ([1]; arcade arterioles, isoproterenol 10^−7M with propranolol (10^−6M), mean ± SD, n=23 sites): 0.00±0.11 | Diameter change, fractional change from baseline ([1]; arcade arterioles, isoproterenol 10^−7M, no blocker, mean ± SD, n=23 sites): 0.41±0.3 | Diameter change, fractional change from baseline ([1]; terminal arterioles, isoproterenol 10^−6M with carazolol 10^−9M, mean+sem, significant constriction): −0.50+0.15 | Diameter change, fractional change from baseline ([1]; terminal arterioles, isoproterenol 10^−7M with propranolol (10^−6M), mean ± SD, n=23 sites): 0.01±0.00 | Diameter change, fractional change from baseline ([1]; terminal arterioles, isoproterenol 10^−7M, no blocker, mean ± SD, n=23 sites): 0.43±0.34

FN: Full-length plasma fibronectin
Vasoactive response in quiescent tissue (in words) ([1]; arcade and terminal arterioles, 10^−16–10^−4M by micropipette, N=5–8 per peptide): induced only vasodilation | Effect of muscarinic blockade on vasoactivity (in words) [1]: no effect | Effect of combined alpha- and beta-adrenergic blockade (in words) ([1]; phentolamine 10^−5M plus propranolol 10^−6M): eliminated only the vasodilation with the peptides and not FN | Effect of beta-adrenergic blockade on dilation (in words) ([1]; arcade and terminal arterioles): significantly diminished dilation

ILRWRPK [P7]
Effect of muscarinic blockade on vasoactivity (in words) [1]: no effect | Effect of beta-adrenergic blockade on dilation (in words) ([1]; arcade and terminal arterioles): prevented vasodilation | Dose range of vasodilation [1]: 10^−9–10^−8 M | Control Dose Max dilation ([1]; terminal arterioles): 10^−8M | Control (%) Max dilation ([1]; terminal arterioles): 28% | Effect of nitrosative stress on the concentration response (in words) [2]: left shift | Stress (%) Max dilation [2]: 29% | FN/PDGF-BB binding inhibition (PDGF-BB [5]): 0.1% | Kd (PDGF-BB [6]): 1000 nM

YILRWRPK [P18]
Effect of beta-adrenergic blockade on dilation (in words) ([1]; arcade and terminal arterioles): prevented vasodilation | Control Dose Max dilation ([1]; terminal arterioles): 10^−8M | Control (%) Max dilation ([1]; terminal arterioles): 26% | FN/PDGF-BB binding inhibition (PDGF-BB [5]): 26%

CC(=O)OCC[N+](C)(C)C [acetylcholine, reference compound]
Diameter change, fractional change from baseline ([1]; arcade arterioles, acetylcholine 10^−4M with atropine (10^−7 M), mean ± SD, n=26 sites): 0.03±0.15 | Diameter change, fractional change from baseline ([1]; arcade arterioles, acetylcholine 10^−4M, no blocker, mean ± SD, n=26 sites): 0.50±0.36 | Diameter change, fractional change from baseline ([1]; terminal arterioles, acetylcholine 10^−4M with atropine (10^−7 M), mean ± SD, n=26 sites): 0.03±0.10 | Diameter change, fractional change from baseline ([1]; terminal arterioles, acetylcholine 10^−4M, no blocker, mean ± SD, n=26 sites): 0.49±0.28

LRWRPK [P39]
Control (%) Max dilation ([1]; terminal arterioles): 8% | FN/PDGF-BB binding inhibition (PDGF-BB [5]): 0.0%

CNC[C@H](O)c1cccc(O)c1 [phenylephrine, reference compound]
Diameter change, fractional change from baseline ([1]; arcade arterioles, phenylephrine 10^−5M, no blocker, mean ± SD, n=23 sites): −0.52±0.18 | Diameter change, fractional change from baseline ([1]; arcade arterioles, phenylephrine 10^−6M, mean ± SD): −0.53±0.18 | Diameter change, fractional change from baseline ([1]; terminal arterioles, phenylephrine 10^−5M, no blocker, mean ± SD, n=23 sites): −0.48±0.16 | Diameter change, fractional change from baseline ([1]; terminal arterioles, phenylephrine 10^−6M, mean ± SD): −0.48±0.16 | Vasoactive response after stress compared with before (in words) [2]: unaffected
